Source: ChEMBL document CHEMBL1144038, “Fluorinated methylenecyclopropane analogues of nucleosides. Synthesis and antiviral activity of (Z)- and (E)-9-{[(2-fluoromethyl-2-hydroxymethyl)-cyclopropylidene]methyl}adenine and -guanine” (Bioorg Med Chem, 2008)
Calls of active or inactive are those of the source. The rule behind the calls is not given here.

What was measured:
[1] = Selectivity index, ratio of CC50 for human akata cells to EC50 for Epstein-Barr virus; format: functional
[2] = Cytotoxicity against human akata cells by DNA hybridization assay; format: cell-based
Outline: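 Latently infected Akata cells grown in RPMI 1640 with 10% fetal bovine serum, L-glutamine, penicillin and gentamicin at 37 °C in humidified 5% CO2.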

[3] = Selectivity index, ratio of CC50 for human Daudi cells to EC50 for Epstein-Barr virus; format: functional
[4] = Cytotoxicity against human Daudi cells by DNA hybridization assay; format: cell-based
Human gammaherpesvirus 4 [5] = assay: Antiviral activity against Epstein-Barr virus infected in human daudi cells by DNA hybridization assay; format: functional, organism-based; details: human gammaherpesvirus 4, Daudi
[6] = Cytotoxicity against HFF cells; format: cell-based; details: human
Human betaherpesvirus 5 [7] = assay: Antiviral activity against Human cytomegalovirus Towne infected in HFF cells by plaque reduction assay; format: functional, organism-based; details: Human betaherpesvirus 5, Towne
Human gammaherpesvirus 4 [8] = assay: Antiviral activity against Epstein-Barr virus infected in human H1 cells by DNA hybridization assay; format: functional, organism-based; details: human gammaherpesvirus 4, H1
Human gammaherpesvirus 4 [9] = assay: Antiviral activity against Epstein-Barr virus infected in human daudi cells by viral capsid immunofluorescence ELISA; format: functional, organism-based; details: human gammaherpesvirus 4, Daudi
Human gammaherpesvirus 4 [10] = assay: Antiviral activity against Epstein-Barr virus infected in human akata cells; format: functional, organism-based; details: human gammaherpesvirus 4, Akata
Outline: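 Akata cells kept in RPMI 1640 with 10% fetal bovine serum, L-glutamine, penicillin and gentamicin at 37 °C, 5% CO2. Lytic infection induced in latently infected cells with F(ab')2 goat anti-human IgG. Total DNA purified; EBV genome copies quantified by real-time TaqMan PCR (900 nM primers, 200 nM probe).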

Human betaherpesvirus 5 [11] = assay: Antiviral activity against Human cytomegalovirus AD169 infected in HFF cells by plaque reduction assay; format: functional, organism-based
Hepatitis C virus = assay: Antiviral activity against Hepatitis C virus infected in human Huh7 AVA5 cells by replicon assay; format: functional, organism-based, Hepacivirus hominis; details: Huh-7
Outline: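 HCV subgenomic CON1 genotype 1b replicon line AVA5 (Huh7), sub-confluent cultures. Compound added daily in fresh medium for 3 days. Assessed 24 h after last dose: intracellular HCV RNA by blot hybridization for EC50; cytotoxicity (CC50) by neutral red dye uptake.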

[12] = Cytotoxicity against human Huh7 AVA5 cells; format: cell-based, Huh-7
Outline: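 AVA5 replicon cells (Huh7 carrying subgenomic CON1 HCV, genotype 1b) kept as sub-confluent cultures. Compound given daily in fresh medium for 3 days. Viability was read by neutral red dye uptake 24 h after the last dose.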

| Structure (SMILES) | CC50 [2] [µM] | Selectivity index [3] | CC50 [4] [µM] | EC50 (Human gammaherpesvirus 4 [5]) [µM] | EC50 (Human gammaherpesvirus 4 [10]) [µM] | also measured |
| --- | --- | --- | --- | --- | --- | --- |
| Nc1nc2c(ncn2/C=C2/CC2(CO)CO)c(=O)[nH]1 [FILOCICLOVIR] | > 100 |  |  |  |  | Selectivity index [1]: > 40 |
| Nc1ncnc2c1ncn2/C=C1/CC1(F)CO (stereo not drawn) |  | >31.3 | > 213 | 6.8 |  |  |
| Nc1nc2c(ncn2COC(CO)CO)c(=O)[nH]1 [GANCICLOVIR] |  |  |  |  |  | CC50 [6]: > 100 µM; EC50 (Human betaherpesvirus 5 [7]): 2.5 µM |
| Nc1ncnc2c1ncn2/C=C1\CC1(F)CO (stereo not drawn) |  | >1.25 | > 209 | 167 |  | EC50 (Human gammaherpesvirus 4 [8]): 3.6 µM; EC50 (Human gammaherpesvirus 4 [9]): 2.3 µM |
| Nc1nc2c(ncn2/C=C2\CC2(CO)CF)c(=O)[nH]1 (stereo not drawn) | 64.1 |  |  |  | 3.2 |  |
| Nc1nc2c(ncn2/C=C2/CC2(F)CO)c(=O)[nH]1 (stereo not drawn) |  | >24.9 | > 199 | 8 |  |  |
| Nc1ncnc2c1ncn2/C=C1\CC1(CO)CF (stereo not drawn) | 53.6 |  |  |  | 3.4 |  |
| Nc1nc2c(ncn2/C=C2\CC2(F)CO)c(=O)[nH]1 (stereo not drawn) |  | >6.8 | > 199 | 29.1 |  | EC50 (Human gammaherpesvirus 4 [9]): < 0.32 µM |
| Nc1nc2c(ncn2/C=C2/CC2(CO)CF)c(=O)[nH]1 (stereo not drawn) | 59.7 |  |  |  | 7.5 |  |
| Nc1nc2c(ncn2COCCO)c(=O)[nH]1 [ACYCLOVIR] |  |  |  |  | 1.7 |  |
| Nc1ncnc2c1ncn2/C=C1/CC1(CO)CF (stereo not drawn) | 55.7 |  |  |  | 0.5 | Activity (Human betaherpesvirus 5 [11]): inactive; CC50 [6]: > 100 µM; EC50 (Human betaherpesvirus 5 [7]): 46 µM; EC50 (Hepatitis C virus): 6.5 µM; CC50 [12]: 11 µM |
